Columns and labels:
Mus musculus [1] = assay: Biodistribution in CD1 mouse large intestine at 200 to 300 kBq, iv measured at 60 mins by gamma counting analysis; type: ADME, organism-based; details: in vivo, 1 h
Summary of the method: (§1)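 Female CD-1 mice, 200–300 kBq radiotracer given iv, n = 3 per time point. Animals anaesthetised for blood and urine sampling, then killed by cervical dislocation at 5, 15, 30 or 60 min p.i. Organs removed, weighed and gamma-counted; uptake expressed as % injected dose per g wet tissue.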

Mus musculus [2] = assay: Biodistribution in CD1 mouse small intestine at 200 to 300 kBq, iv measured at 15 mins by gamma counting analysis; type: ADME, organism-based; details: in vivo, 0.25 h
Summary of the method: (§2)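 Female CD-1 mice received 200–300 kBq [18F]radiotracer intravenously. Blood and urine were sampled under anaesthesia, then mice were killed by cervical dislocation at 5, 15, 30 or 60 min p.i. (n = 3; control at 60 min n = 7). Organs were removed and weighed, activity was gamma-counted, and uptake was expressed as % injected dose per g wet tissue.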

Pancreas = assay: Biodistribution in CD1 mouse pancreas at 200 to 300 kBq, iv measured at 15 mins by gamma counting analysis; type: ADME, organism-based; details: in vivo, 0.25 h; summary of the method: as §2
[3] = Biodistribution in CD1 mouse urine at 200 to 300 kBq, iv measured at 15 mins by gamma counting analysis; type: ADME, organism-based; details: in vivo, 0.25 h
Summary of the method: (§3)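 Female CD-1 mice given 200–300 kBq tracer intravenously. Animals anaesthetised for blood and urine sampling, then killed by cervical dislocation at 5, 15, 30 or 60 min (n = 3 per time; n = 7 at 60 min). Organs removed and weighed, activity gamma-counted, expressed as % injected dose per g wet weight. Blocking arm: 10 mg/kg i.p. in 0.9% saline, 10 min before tracer; two-tailed unpaired t test versus control.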

[4] = Biodistribution in CD1 mouse urine at 200 to 300 kBq, iv measured at 30 mins by gamma counting analysis; type: ADME, organism-based; details: in vivo, 0.5 h; summary of the method: as §3
Stomach = assay: Biodistribution in CD1 mouse stomach at 200 to 300 kBq, iv measured at 5 mins by gamma counting analysis; type: ADME, organism-based; details: in vivo; summary of the method: as §2
Zone of skin = assay: Biodistribution in CD1 mouse skin at 200 to 300 kBq, iv measured at 30 mins by gamma counting analysis; type: ADME, organism-based; details: in vivo, 0.5 h; summary of the method: as §2
Mus musculus [5] = assay: Biodistribution in CD1 mouse adrenal at 200 to 300 kBq, iv measured at 15 mins by gamma counting analysis; type: ADME, organism-based, Adrenal gland; details: in vivo, 0.25 h; summary of the method: as §1
Femur = assay: Biodistribution in CD1 mouse femur at 200 to 300 kBq, iv measured at 5 mins by gamma counting analysis; type: ADME, organism-based; details: in vivo; summary of the method: as §1
Blood = assay: Biodistribution in CD1 mouse blood at 200 to 300 kBq, iv measured at 15 mins by gamma counting analysis; type: ADME, organism-based; details: in vivo, 0.25 h; summary of the method: as §1
Heart = assay: Biodistribution in CD1 mouse heart at 200 to 300 kBq, iv measured at 30 mins by gamma counting analysis; type: ADME, organism-based; details: in vivo, 0.5 h; summary of the method: as §1
Kidney = assay: Biodistribution in CD1 mouse kidney at 200 to 300 kBq, iv measured at 60 mins by gamma counting analysis in presence of SSR180711; type: ADME, organism-based; details: in vivo, 1 h
Summary of the method: (§4)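 Blocking study in female CD-1 mice, n = 7 per blocker, with a matching control group. SSR180711 or NS6740 given at 10 mg kg⁻¹ ip in 0.9% saline 10 min before iv radiotracer (200–300 kBq). Organs taken at 60 min p.i., weighed and gamma-counted; uptake as % ID per g wet weight. Compared with control by two-tailed independent Student's t test.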

Lung [6] = assay: Biodistribution in CD1 mouse lung at 200 to 300 kBq, iv measured at 5 mins by gamma counting analysis; type: ADME, organism-based; details: in vivo; summary of the method: as §2
Mus musculus [7] = assay: Biodistribution in CD1 mouse large intestine at 200 to 300 kBq, iv measured at 15 mins by gamma counting analysis; type: ADME, organism-based; details: in vivo, 0.25 h; summary of the method: as §1
Muscle tissue [8] = assay: Biodistribution in CD1 mouse muscle at 200 to 300 kBq, iv measured at 60 mins by gamma counting analysis; type: ADME, organism-based; details: in vivo, 1 h; summary of the method: as §2
[9] = Biodistribution in CD1 mouse urine at 200 to 300 kBq, iv measured at 5 mins by gamma counting analysis; type: ADME, organism-based; details: in vivo; summary of the method: as §3
Muscle tissue [10] = assay: Biodistribution in CD1 mouse muscle at 200 to 300 kBq, iv measured at 5 mins by gamma counting analysis; type: ADME, organism-based; details: in vivo; summary of the method: as §2
Mus musculus [11] = assay: Biodistribution in CD1 mouse large intestine at 200 to 300 kBq, iv measured at 30 mins by gamma counting analysis; type: ADME, organism-based; details: in vivo, 0.5 h; summary of the method: as §1
[12] = Biodistribution in CD1 mouse urine at 200 to 300 kBq, iv measured at 60 mins by gamma counting analysis; type: ADME, organism-based; details: in vivo, 1 h; summary of the method: as §3
Mus musculus [13] = assay: Biodistribution in CD1 mouse thymus at 200 to 300 kBq, iv measured at 15 mins by gamma counting analysis; type: ADME, organism-based; details: in vivo, 0.25 h; summary of the method: as §2
Lung [14] = assay: Biodistribution in CD1 mouse lung at 200 to 300 kBq, iv measured at 30 mins by gamma counting analysis; type: ADME, organism-based; details: in vivo, 0.5 h; summary of the method: as §2
Mus musculus [15] = assay: Biodistribution in CD1 mouse small intestine at 200 to 300 kBq, iv measured at 5 mins by gamma counting analysis; type: ADME, organism-based; details: in vivo; summary of the method: as §2
Brain = assay: Biodistribution in CD1 mouse brain at 200 to 300 kBq, iv measured at 30 mins by gamma counting analysis; type: ADME, organism-based; details: in vivo, 0.5 h; summary of the method: as §1
Mus musculus [16] = assay: Biodistribution in CD1 mouse adrenal at 200 to 300 kBq, iv measured at 60 mins by gamma counting analysis in presence of SSR180711; type: ADME, organism-based, Adrenal gland; details: in vivo, 1 h; summary of the method: as §4
Spleen = assay: Biodistribution in CD1 mouse spleen at 200 to 300 kBq, iv measured at 60 mins by gamma counting analysis in presence of SSR180711; type: ADME, organism-based; details: in vivo, 1 h
Summary of the method: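 Blocking design in female CD-1 mice, n = 7 per group. The blocker was given at 10 mg kg^-1 i.p. in 0.9% saline 10 min before i.v. 200–300 kBq [18F]radiotracer. Mice were killed at 60 min p.i. and organs weighed and gamma-counted as % ID per g wet weight. Blocked groups were compared with controls by two-tailed independent Student's t test.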

Structure (SMILES): O=C(Oc1ccc(Br)cc1)N1CCN2CCC1CC2 [SSR180711]
- Drug uptake (Mus musculus [1]): 5.02 % ID/g
- Drug uptake (Mus musculus [2]): 6.72 % ID/g
- Drug uptake (Pancreas): 5.48 % ID/g
- Drug uptake [3]: 122 % ID/g
- Drug uptake [4]: 123 % ID/g
- Drug uptake (Stomach): 3.92 % ID/g
- Drug uptake (Zone of skin): 1.23 % ID/g
- Drug uptake (Mus musculus [5]): 5.65 % ID/g
- Drug uptake (Femur): 1.45 % ID/g
- Drug uptake (Blood): 1.25 % ID/g
- Drug uptake (Heart): 2.41 % ID/g
- Drug uptake (Kidney): 10.5 % ID/g
- Drug uptake (Lung [6]): 8.48 % ID/g
- Drug uptake (Mus musculus [7]): 2.65 % ID/g
- Drug uptake (Muscle tissue [8]): 1 % ID/g
- Drug uptake [9]: 23.9 % ID/g
- Drug uptake (Muscle tissue [10]): 1.59 % ID/g
- Drug uptake (Mus musculus [11]): 2.7 % ID/g
- Drug uptake [12]: 152 % ID/g
- Drug uptake (Mus musculus [13]): 2.98 % ID/g
- Drug uptake (Lung [14]): 6.78 % ID/g
- Drug uptake (Mus musculus [15]): 3.44 % ID/g
- Drug uptake (Brain): 0.18 % ID/g
- Drug uptake (Mus musculus [16]): 3.65 % ID/g
- Drug uptake (Spleen): 7.53 % ID/g

— ChEMBL document CHEMBL2380270, “Radiosynthesis and first evaluation in mice of [(18)F]NS14490 for molecular imaging of α7 nicotinic acetylcholine receptors” (Bioorg Med Chem, 2013)
